# Laboratory results reported in ChEMBL document CHEMBL1125931, “Fluorescent markers for hypoxic cells: a study of nitroaromatic compounds, with fluorescent heterocyclic side chains, that undergo bioreductive binding” (J Med Chem, 1991).
# What was measured:
# [1] = Binding of fluorescence moiety to oxic cells measured in flow cytometry assay at conc of 10e-4 M.; format: functional, Cricetulus griseus
# Summary of the method: (§1)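 V79 379A Chinese hamster cells (suspension culture, MEM with 7.5% fetal calf serum) incubated at 37 °C with 10^-4 M drug under aerobic or hypoxic gassing (air or N2, each + 5% CO2); DMSO final ≤1%. Flow cytometry after 6 h: excitation 365 nm, emission >390 or 410 nm; naphthalimides excited 458 nm, emission 510–560 nm. Mean fluorescence, arbitrary units, normalized for PMT gain and laser power.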
# [2] = Cellular content after 4 hr incubation with compound under aerobic condition at 37 C.; format: functional; conditions: Cricetulus griseus
# Summary of the method: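 Aerobic V79 Chinese hamster cells exposed to 10^-4 M extracellular drug for 4 h at 37 °C, then washed with PBS. Cell content measured by HPLC with an acetonitrile gradient, 50–75% over 10 min with 390 nm detection or 30–50% with 340 nm detection depending on compound. Reported as fmol per cell; about 0.1 fmol/cell corresponds to equilibration with the extracellular space.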
# [3] = Binding of fluorescence moiety to hypoxic cells measured in flow cytometry assay at conc of 10e-4 M.; format: functional, Cricetulus griseus; summary of the method: as §1
compound,measurement,setting,value
Nc1ccc2c3c(cccc13)C(=O)N(CCCCCn1ccnc1[N+](=O)[O-])C2=O,Fluorescence Intensity,[1],42
same,Uptake,[2],93 fmol/cell
same,Fluorescence Intensity,[3],235
CC(=O)Nc1ccc2c3c(cccc13)C(=O)N(CCCn1ccnc1[N+](=O)[O-])C2=O,Fluorescence Intensity,[1],12
same,Uptake,[2],0.04 fmol/cell
same,Fluorescence Intensity,[3],37
O=C(CNCCCN(CCO)CCO)Nc1ccc2c3c(cccc13)C(=O)N(CCCn1ccnc1[N+](=O)[O-])C2=O,Fluorescence Intensity,[1],13
same,Uptake,[2],< 0.005 fmol/cell
same,Fluorescence Intensity,[3],24
COc1cc2oc(=O)cc(Cn3ccnc3[N+](=O)[O-])c2cc1OC,Fluorescence Intensity,[1],64
same,Fluorescence Intensity,[3],1461
COc1ccc2cc(Cn3ccnc3[N+](=O)[O-])c(=O)oc2c1,Fluorescence Intensity,[1],85
same,Fluorescence Intensity,[3],203
COc1ccc2cc(C(=O)NCCN(CCO)CC(O)Cn3ccnc3[N+](=O)[O-])c(=O)oc2c1 (centres undefined),Fluorescence Intensity,[1],24
same,Fluorescence Intensity,[3],412
Nc1ccc2c3c(cccc13)C(=O)N(CCCn1ccnc1[N+](=O)[O-])C2=O,Fluorescence Intensity,[1],17
same,Uptake,[2],98 fmol/cell
same,Fluorescence Intensity,[3],335
Nc1ccc2c3c(cccc13)C(=O)N(CCCCCCCCCn1ccnc1[N+](=O)[O-])C2=O,Fluorescence Intensity,[1],78
same,Uptake,[2],105 fmol/cell
same,Fluorescence Intensity,[3],263
COc1ccc2c(Cn3ccnc3[N+](=O)[O-])cc(=O)oc2c1,Fluorescence Intensity,[1],24
same,Fluorescence Intensity,[3],361
COc1cc2cc(Cn3ccnc3[N+](=O)[O-])c(=O)oc2cc1OC,Fluorescence Intensity,[1],238
same,Fluorescence Intensity,[3],1149
Br.COc1ccc2c(CSCCN)cc(=O)oc2c1,Fluorescence Intensity,[1],19
same,Fluorescence Intensity,[3],77
COc1cc2nc(N3CCN(CC(O)Cn4ccnc4[N+](=O)[O-])CC3)nc(N)c2cc1OC (centres undefined),Fluorescence Intensity,[1],39
same,Fluorescence Intensity,[3],85
